PubChem BioAssay AID1943 (The Scripps Research Institute Molecular Screening Center, 2009)
About 500 (31%) of roughly 1,600 compounds were called active. Shown is part of a subset that was picked to be rich in actives. A number with no mark means an inactive call.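 Rule for the calls: active = inhibition above the mean of all tested compounds plus 3 SD, cutoff set per campaign (cut at about 36% in these data); inactive = the rest.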

Tested on: Hepatitis C virus NS3 helicase
Experiment: blockers of HCV NS3 DNA unwinding – biochemical, Cy5 molecular beacon fluorescence, triplicate, confirmation (AID 1943)
Details: at 10.9 µM, hits give high values
Procedure, shortened: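 Material: hepatitis C virus NS3 helicase fragment / Buffer or medium: MOPS pH 6.5 buffer with additives / Also added: Quenchable beacon DNA duplex and ATP / Schedule: 0 and 60 min reads at 25 °C / Technique: Cy5 fluorescence quenching by beacon hairpin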

SMILES	inhibition
CC(C)n1c(=O)c(C=Nc2ccc(Br)cc2)c(O)n(Cc2ccco2)c1=O	1.92%
COc1ccc(N2C(=O)/C(=C/c3ccco3)C(=O)NC2=S)cc1	82% (active)
O=C1CC(=O)N(Cc2ccccc2)C(=O)N1CCCCCCN1C(=O)CC(=O)N(Cc2ccccc2)C1=O	55.3% (active)
